Measurements from ChEMBL document CHEMBL3414524, “Synthesis, carbonic anhydrase inhibition and cytotoxic activity of novel chromone-based sulfonamide derivatives” (Eur J Med Chem, 2015).

What was measured:
A549 [1] = test: Cytotoxicity against human A549 cells after 72 hrs by sulforhodamine B assay; format: functional, cell-based; conditions: A549, 72 h
Procedure, shortened: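 Cells in log phase were plated at 1000-2000 cells/well. After 24 h they were exposed to a range of concentrations for 72 h, then fixed with 10% TCA for 1 h at 4 °C. Staining used 0.4% SRB in 1% acetic acid for 10 min at room temperature, with the dye solubilized in Tris-HCl and OD read at 564 nm. IC50 came from a Boltzmann sigmoidal nonlinear fit, as the mean of three separate experiments.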

MCF7 [2] = test: Cytotoxicity against human MCF7 cells after 72 hrs by sulforhodamine B assay; format: functional, cell-based; conditions: MCF7, 72 h
Procedure, shortened: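 Cells in log phase were plated at 1000-2000 cells/well. After 24 h they were exposed to a range of concentrations for 72 h, then fixed with 10% TCA for 1 h at 4 °C. IC50 came from a Boltzmann sigmoidal nonlinear fit, as the mean of three separate experiments.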

Carbonic anhydrase 12 = Carbonic anhydrase 12 (Homo sapiens, UniProt O43570); test: Inhibition of human membrane associated form of carbonic anhydrase-12 assessed as CO2 hydration activity incubated for 15 mins prior to testing by stopped flow method
Carbonic anhydrase 9 = Carbonic anhydrase 9 (Homo sapiens, UniProt Q16790); test: Inhibition of human membrane associated form of carbonic anhydrase-9 assessed as CO2 hydration activity incubated for 15 mins prior to testing by stopped flow method
Carbonic anhydrase 2 = Carbonic anhydrase 2 (Homo sapiens, UniProt P00918); test: Inhibition of human cytosolic form of carbonic anhydrase-2 assessed as CO2 hydration activity incubated for 15 mins prior to testing by stopped flow method
Carbonic anhydrase 1 = Carbonic anhydrase 1 (Homo sapiens, UniProt P00915); test: Inhibition of human cytosolic form of carbonic anhydrase-1 assessed as CO2 hydration activity incubated for 15 mins prior to testing by stopped flow method
MCF7 [3] = test: Induction of apoptosis in human MCF7 cells assessed as late apoptotic cells at 0.72 uM after 24 hrs by annexin V-FITC/propidium iodide staining-based flow cytometric analysis (reference value: 0.01%); format: functional
Procedure, shortened: (§1)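 Cells were seeded at 1 x 10^5 cells/ml and held 24 h at 37 °C in 5% CO2, then treated for a further 24 h. They were harvested with 0.25% trypsin, washed twice in Ca2+/Mg2+-free PBS and adjusted to 1 x 10^6 cells/ml. Staining with annexin V-FITC/PI ran 30 min in the dark at room temperature, in binding buffer, with flow cytometry within 1 h. Untreated cells served as control.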

MCF7 [4] = test: Induction of apoptosis in human MCF7 cells assessed as early apoptotic cells at 0.72 uM after 24 hrs by annexin V-FITC/propidium iodide staining-based flow cytometric analysis relative to control; format: functional; procedure, shortened: as §1
MCF7 [5] = test: Induction of apoptosis in human MCF7 cells assessed as viable cells at 0.72 uM after 24 hrs by annexin V-FITC/propidium iodide staining-based flow cytometric analysis (reference value: 98.41%); format: functional; conditions: MCF7, 24 h, read-out: Activity; procedure, shortened: as §1
A549 [6] = test: Induction of apoptosis in human A549 cells assessed as viable cells at 0.5 uM after 24 hrs by annexin V-FITC/propidium iodide staining-based flow cytometric analysis (reference value: 96.06%); format: functional; conditions: A549, 24 h, read-out: Activity; procedure, shortened: as §1
A549 [7] = test: Induction of apoptosis in human A549 cells assessed as late apoptotic cells at 0.5 uM after 24 hrs by annexin V-FITC/propidium iodide staining-based flow cytometric analysis relative to control; format: functional; procedure, shortened: as §1
MCF7 [8] = test: Induction of apoptosis in human MCF7 cells assessed as necrotic cells at 0.72 uM after 24 hrs by annexin V-FITC/propidium iodide staining-based flow cytometric analysis (reference value: 1.58%); format: functional; procedure, shortened: as §1
A549 [9] = test: Induction of apoptosis in human A549 cells assessed as early apoptotic cells at 0.5 uM after 24 hrs by annexin V-FITC/propidium iodide staining-based flow cytometric analysis (reference value: 1.9%); format: functional; procedure, shortened: as §1
A549 [10] = test: Induction of apoptosis in human A549 cells assessed as necrotic cells at 0.5 uM after 24 hrs by annexin V-FITC/propidium iodide staining-based flow cytometric analysis (reference value: 2.04%); format: functional; procedure, shortened: as §1

Sequence of Carbonic anhydrase 1 (P00915 whole entry): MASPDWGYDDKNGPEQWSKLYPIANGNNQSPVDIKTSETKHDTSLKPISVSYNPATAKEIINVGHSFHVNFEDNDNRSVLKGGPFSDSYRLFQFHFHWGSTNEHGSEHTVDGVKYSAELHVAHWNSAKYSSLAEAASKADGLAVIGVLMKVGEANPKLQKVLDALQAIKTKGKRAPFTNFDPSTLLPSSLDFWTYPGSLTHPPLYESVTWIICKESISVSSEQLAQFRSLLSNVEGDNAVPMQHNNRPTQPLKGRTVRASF
Sequence of Carbonic anhydrase 12 (O43570 whole entry): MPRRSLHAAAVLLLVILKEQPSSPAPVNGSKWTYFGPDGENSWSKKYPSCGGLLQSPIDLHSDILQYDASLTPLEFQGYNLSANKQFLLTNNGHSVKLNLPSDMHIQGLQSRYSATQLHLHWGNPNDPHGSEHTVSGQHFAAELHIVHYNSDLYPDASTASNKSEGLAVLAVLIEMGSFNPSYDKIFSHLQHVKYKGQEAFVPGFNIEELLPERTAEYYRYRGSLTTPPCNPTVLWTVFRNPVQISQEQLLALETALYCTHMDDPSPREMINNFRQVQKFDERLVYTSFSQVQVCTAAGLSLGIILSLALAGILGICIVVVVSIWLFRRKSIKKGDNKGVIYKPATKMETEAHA

Row | Ki (Carbonic anhydrase 9) [µM] | Ki (Carbonic anhydrase 1) [µM] | Structure (SMILES) | IC50 (A549 [1]) [µM] | IC50 (MCF7 [2]) [µM] | also measured
1 |  |  | O=C1/C(=C/c2coc3ccccc3c2=O)N=C(c2ccc(Cl)cc2)N1c1ccc(S(=O)(=O)Nc2ncccn2)cc1 | 59 | > 100 | 
2 |  |  | O=C1/C(=C/c2coc3ccccc3c2=O)N=C(c2ccccc2)N1c1ccc(S(=O)(=O)Nc2ncccn2)cc1 | 40.5 | > 100 | 
3 | 0.0209 | > 10 | CCOC1Oc2ccccc2C(=O)/C1=C/Nc1ccc(S(=O)(=O)Nc2ccccn2)cc1 (centres undefined) | 39.1 | 28.8 | Ki (Carbonic anhydrase 12): 0.062 µM; Ki (Carbonic anhydrase 2): > 10 µM
4 | 0.0247 | > 10 | O=C1N=C(Nc2ccc(S(=O)(=O)Nc3ncccn3)cc2)S/C1=C/c1coc2ccccc2c1=O | > 100 | 82.6 | Ki (Carbonic anhydrase 2): > 10 µM
5 | 0.0199 | > 10 | CCOC1Oc2ccccc2C(=O)/C1=C/Nc1ccc(S(=O)(=O)Nc2nccs2)cc1 (centres undefined) | > 100 | 48.6 | Ki (Carbonic anhydrase 2): > 10 µM
6 |  |  | Cc1cc(NS(=O)(=O)c2ccc(NC3=NC(=O)/C(=C\c4coc5ccccc5c4=O)S3)cc2)no1 | > 100 | > 100 | 
7 |  |  | Cc1cc(NS(=O)(=O)c2ccc(N3C(=O)/C(=C/c4coc5ccccc5c4=O)N=C3c3ccc(Cl)cc3)cc2)no1 | > 100 | > 100 | 
8 | 0.0143 | 0.399 | NS(=O)(=O)c1ccc(NC2=NC(=O)/C(=C\c3coc4ccccc4c3=O)S2)cc1 | 2.23 | 8.91 | 
9 | 0.0238 | > 10 | CCOC1Oc2ccccc2C(=O)/C1=C/Nc1ccc(S(=O)(=O)Nc2cc(C)on2)cc1 (centres undefined) | 57.2 | 25.8 | Ki (Carbonic anhydrase 2): > 10 µM
10 |  |  | O=c1c(CNc2ccc(S(=O)(=O)Nc3nccs3)cc2)coc2ccccc12 | 25.6 | 58.6 | 
11 |  |  | CCOC1Oc2ccccc2C(=O)/C1=C/Nc1ccc(S(=O)(=O)Nc2ncccn2)cc1 (centres undefined) | > 100 | 30.1 | 
12 |  |  | Cc1cc(C)nc(NS(=O)(=O)c2ccc(NCc3coc4ccccc4c3=O)cc2)n1 | 55.8 | 93.6 | 
13 | 0.0184 | > 10 | NS(=O)(=O)c1ccc(N2C(=O)/C(=C/c3coc4ccccc4c3=O)N=C2c2ccc(Cl)cc2)cc1 | 13.8 | 24.3 | 
14 |  |  | O=c1c(CNc2ccc(S(=O)(=O)Nc3ccccn3)cc2)coc2ccccc12 | > 100 | > 100 | 
15 | 0.0298 |  | NS(=O)(=O)c1ccc(NCc2coc3ccccc3c2=O)cc1 | 0.5 | 0.72 | Activity (MCF7 [3]): 0.72%; Activity (MCF7 [4]): 94.12%; viability at 0.72 µM (MCF7 [5]): 5.16%; viability at 0.5 µM (A549 [6]): 23.5%; Activity (A549 [7]): 1.64%; Activity (MCF7 [8]): 0%; Activity (A549 [9]): 74.77%; Activity (A549 [10]): 0.06%
16 |  |  | O=c1c(CNc2ccc(S(=O)(=O)Nc3ncccn3)cc2)coc2ccccc12 | 85.2 | > 100 | 
17 | 0.023 | 8 | NS(=O)(=O)c1ccc(N2C(=O)/C(=C/c3coc4ccccc4c3=O)N=C2c2ccccc2)cc1 | 1.73 | 11.5 | 
18 |  |  | O=C1/C(=C/c2coc3ccccc3c2=O)N=C(c2ccccc2)N1c1ccc(S(=O)(=O)Nc2ccccn2)cc1 | > 100 | > 100 | 
19 |  |  | O=C1/C(=C/c2coc3ccccc3c2=O)N=C(c2ccc(Cl)cc2)N1c1ccc(S(=O)(=O)Nc2ccccn2)cc1 | > 100 | > 100 | 
20 |  |  | Cc1cc(C)nc(NS(=O)(=O)c2ccc(N3C(=O)/C(=C/c4coc5ccccc5c4=O)N=C3c3ccccc3)cc2)n1 | 63.2 | 99.7 | 
21 |  |  | O=C1N=C(Nc2ccc(S(=O)(=O)Nc3nccs3)cc2)S/C1=C/c1coc2ccccc2c1=O | > 100 | > 100 | 
22 |  |  | Cc1cc(C)nc(NS(=O)(=O)c2ccc(NC3=NC(=O)/C(=C\c4coc5ccccc5c4=O)S3)cc2)n1 | > 100 | > 100 | 
23 |  |  | COc1cccc2c1C(=O)c1c(O)c3c(c(O)c1C2=O)C[C@@](O)(C(=O)CO)C[C@@H]3O[C@H]1C[C@H](N)[C@H](O)[C@H](C)O1 [DOXORUBICIN] | 26.8 |  | 
24 |  |  | O=C1/C(=C/c2coc3ccccc3c2=O)N=C(c2ccc(Cl)cc2)N1c1ccc(S(=O)(=O)Nc2nccs2)cc1 | > 100 | > 100 | 
25 | 0.0252 | > 10 | Cc1cc(NS(=O)(=O)c2ccc(N3C(=O)/C(=C/c4coc5ccccc5c4=O)N=C3c3ccccc3)cc2)no1 | > 100 | 30 | 
26 |  |  | CCOC1Oc2ccccc2C(=O)/C1=C/Nc1ccc(S(N)(=O)=O)cc1 (centres undefined) | 33.4 | 22.2 | 
27 |  |  | O=C1/C(=C/c2coc3ccccc3c2=O)N=C(c2ccccc2)N1c1ccc(S(=O)(=O)Nc2nccs2)cc1 | 88.4 | 88.5 | 
28 | 0.0376 | > 10 | CCOC1Oc2ccccc2C(=O)/C1=C/Nc1ccc(S(=O)(=O)Nc2nc(C)cc(C)n2)cc1 (centres undefined) | 36.4 | 45.6 | Ki (Carbonic anhydrase 2): > 10 µM
29 |  |  | Cc1cc(C)nc(NS(=O)(=O)c2ccc(N3C(=O)/C(=C/c4coc5ccccc5c4=O)N=C3c3ccc(Cl)cc3)cc2)n1 | 52.6 | 93.9 | 

Row | Structure (SMILES) | Ki (Carbonic anhydrase 9) [µM] | Ki (Carbonic anhydrase 1) [µM] | IC50 (A549 [1]) [µM] | IC50 (MCF7 [2]) [µM] | also measured
30 | Cc1cc(NS(=O)(=O)c2ccc(NCc3coc4ccccc4c3=O)cc2)no1 | 0.0321 | > 10 | 59.7 | 34.5 | Ki (Carbonic anhydrase 2): > 10 µM
31 | O=C1N=C(Nc2ccc(S(=O)(=O)Nc3ccccn3)cc2)S/C1=C/c1coc2ccccc2c1=O | 0.0256 | > 10 | > 100 | 47.1 | 
